From ChEMBL document CHEMBL2057201, “New CD1d agonists: synthesis and biological activity of 6″-triazole-substituted α-galactosyl ceramides” (Bioorg Med Chem Lett, 2012)
Calls of active or inactive are those of the source. The rule behind the calls is not given here.

How the values were obtained:
Mus musculus [1] = assay: Immunomodulatory activity in ip dosed C57BL/6 mouse assessed as stimulation of IFNgamma production after 24 hrs; assay type: functional, organism-based
Summary of the method: (§1)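 C57BL/6 mice received the glycolipids by intraperitoneal injection. Cytokines were measured in serum: IL-4 at 2 h and IFN-γ at 24 h after injection.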

Mus musculus [2] = assay: Immunomodulatory activity in ip dosed C57BL/6 mouse assessed as stimulation of IFNgamma production after 24 hrs
iNKT = assay: Immunomodulatory activity in mouse iNKT DN3A4-1.2 cells assessed as stimulation of IL2 production after 24 hrs by ELISA
Mus musculus [3] = assay: Immunomodulatory activity in ip dosed C57BL/6 mouse assessed as stimulation of IL4 production after 2 hrs; assay type: functional, organism-based; summary of the method: as §1
Mus musculus [4] = assay: Immunomodulatory activity in ip dosed C57BL/6 mouse assessed as stimulation of IL4 production after 2 hrs

Compound | Activity (Mus musculus [1]) | Activity (Mus musculus [2]) | Activity (iNKT) | Activity (Mus musculus [3]) | Activity (Mus musculus [4])
CCCCCCCCCCCCCCCCCCCCCCCCCC(=O)N[C@@H](CO[C@H]1O[C@H](CN=[N+]=[N-])[C@H](O)[C@H](O)[C@H]1O)[C@H](O)[C@H](O)CCCCCCCCCCCCCC | Active | Active | Active |  | 
CCCCCCCCCCCCCCCCCCCCCCCCCC(=O)N[C@@H](CO[C@H]1O[C@H](Cn2cc(-c3ccccc3)nn2)[C@H](O)[C@H](O)[C@H]1O)[C@H](O)[C@H](O)CCCCCCCCCCCCCC |  |  | Active |  | 
CCCCCCCCCCCCCCCCCCCCCCCCCC(=O)N[C@@H](CO[C@H]1O[C@H](Cn2nnc3ccccc32)[C@H](O)[C@H](O)[C@H]1O)[C@H](O)[C@H](O)CCCCCCCCCCCCCC |  |  | Active |  | 
CCCCCCCCCCCCCCCCCCCCCCCCCC(=O)N[C@@H](CO[C@H]1O[C@H](Cn2nnc(-c3ccccc3)c2-c2ccccc2)[C@H](O)[C@H](O)[C@H]1O)[C@H](O)[C@H](O)CCCCCCCCCCCCCC |  |  | Active |  | 
CCCCCCCCCCCCCCCCCCCCCCCCCC(=O)N[C@@H](CO[C@H]1O[C@H](Cn2cc(CCCCCCCC)nn2)[C@H](O)[C@H](O)[C@H]1O)[C@H](O)[C@H](O)CCCCCCCCCCCCCC | Active | Active | Active | Active | Active
CCCCCCCCCCCCCCCCCCCCCCCCCC(=O)N[C@@H](CO[C@H]1O[C@H](Cn2nncc2-c2ccccc2)[C@H](O)[C@H](O)[C@H]1O)[C@H](O)[C@H](O)CCCCCCCCCCCCCC |  |  | Active | Active | Active
CCCCCCCCCCCCCCCCCCCCCCCCCC(=O)N[C@@H](CO[C@H]1O[C@H](Cn2cc(COCCOCCOCCOCCOCCOCCOCCOCCOC)nn2)[C@H](O)[C@H](O)[C@H]1O)[C@H](O)[C@H](O)CCCCCCCCCCCCCC | Active | Active | Active | Active | Active
CCCCCCCCCCCCCCCCCCCCCCCCCC(=O)N[C@@H](CO[C@H]1O[C@H](Cn2cc(CCCCCCCCCCCC)nn2)[C@H](O)[C@H](O)[C@H]1O)[C@H](O)[C@H](O)CCCCCCCCCCCCCC | Active | Active |  | Active | Active
